Experimental data taken from ChEMBL document CHEMBL3044526, “Synthesis, fungicidal activity, and QSAR of pyridazinonethiadiazoles” (2002).

Test system: Puccinia recondita
Assay: Antifungal activity against Puccinia recondita wheat leaves treated as foliar spray after 10 days relative to triadimefon
Assay type: functional
Outline: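 Susceptible wheat cv. Ming-Xian 169 (10 germinating seeds per pot) was grown in a greenhouse at 15-20 °C and inoculated with P. recondita, then held 24 h in a moist chamber. Once the leaves were dry, each pot got a 10 mL spray of compound solution. Percent disease control versus untreated pots was scored 10 days later, in triplicate. Triadimefon (100 ppm) was run alongside. D = lg[a/(100−a)] − lg Mw.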

Structure (SMILES): Cc1cc(=O)c(-c2nnc(Nc3cccc(C(F)(F)F)c3)s2)nn1-c1ccc(Cl)cc1
- inhibition (INH): 60%

Structure (SMILES): Cc1cc(=O)c(-c2nnc(Nc3cccc(C(F)(F)F)c3)s2)nn1-c1c(Cl)cccc1Cl
- inhibition (INH): 50%

Structure (SMILES): Cc1cc(=O)c(-c2nnc(Nc3cccc(C(F)(F)F)c3)s2)nn1-c1ccc(Cl)cc1Cl
- inhibition (INH): 90%

Structure (SMILES): Cc1cc(=O)c(-c2nnc(Nc3ccccc3F)s2)nn1-c1ccc(Cl)cc1Cl
- inhibition (INH): 80%

Structure (SMILES): Cc1cc(=O)c(-c2nnc(Nc3ccccc3)s2)nn1-c1ccccc1Cl
- inhibition (INH): 10%

Structure (SMILES): Cc1cc(=O)c(-c2nnc(Nc3ccccc3F)s2)nn1-c1cc(Cl)c(Cl)cc1Cl
- inhibition (INH): 60%

Structure (SMILES): Cc1ccc(-n2nc(-c3nnc(Nc4cccc(C(F)(F)F)c4)s3)c(=O)cc2C)c(C)c1
- inhibition (INH): 90%

Structure (SMILES): Cc1cc(=O)c(-c2nnc(Nc3ccccc3)s2)nn1-c1ccc(Cl)cc1Cl
- inhibition (INH): 20%

Structure (SMILES): Cc1cc(=O)c(-c2nnc(Nc3cccc(C(F)(F)F)c3)s2)nn1-c1ccccc1
- inhibition (INH): 60%

Structure (SMILES): Cc1cc(=O)c(-c2nnc(Nc3ccccc3F)s2)nn1-c1c(Cl)cccc1Cl
- inhibition (INH): 30%

Structure (SMILES): Cc1cc(=O)c(-c2nnc(Nc3cccc(C(F)(F)F)c3)s2)nn1-c1ccccc1Cl
- inhibition (INH): 70%

Structure (SMILES): Cc1cc(=O)c(-c2nnc(Nc3cccc(C(F)(F)F)c3)s2)nn1-c1cc(Cl)c(Cl)cc1Cl
- inhibition (INH): 70%

Structure (SMILES): Cc1cc(=O)c(-c2nnc(Nc3ccccc3F)s2)nn1-c1ccccc1Cl
- inhibition (INH): 10%

Structure (SMILES): Cc1cc(=O)c(-c2nnc(Nc3ccccc3F)s2)nn1-c1ccc(Cl)cc1
- inhibition (INH): 50%

Structure (SMILES): Cc1cc(=O)c(-c2nnc(Nc3ccccc3F)s2)nn1-c1ccccc1
- inhibition (INH): 50%

Structure (SMILES): Cc1ccc(-n2nc(-c3nnc(Nc4ccccc4F)s3)c(=O)cc2C)c(C)c1
- inhibition (INH): 90%
